# In the library only some 1.6% were active in any assay of this set; here they are far more common.
# Diaph inh CS – diaphorase inhibition or chemical oxidation counter-screen; inhibition, % at 20 µM; 190,000 compounds, 0.69% hits; diaphorase resazurin-to-resorufin fluorescence, NADH, 16 min; bacterial (C. kluyveri) enzyme, not human;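 active = primary screen inhibition at 20 µM above a set limit, cut at about 50% in these data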
#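 material = Clostridium kluyveri diaphorase enzyme | amount = 0.14 U/mL diaphorase, enzyme working solution | schedule = incubation 16 min, room temperature | detection = fluorescence of resorufin formed from resazurin, Ex 544/Em 590 nm | benchmarks = positive control minus NADH, DMSO neutral control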
# ABCB1 block – blocks JC-1 efflux by human ABCB1 transporter. P08183. CCRF-Adr cells, flow cytometry. inhibition, % at 6.6 µM. 190,000 compounds, 0.067% hits; in the data active = inhibition above about 40%;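 also: higher value means more JC-1 retained so stronger ABCB1 efflux block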
# Target sequence (P08183 whole entry, looked up): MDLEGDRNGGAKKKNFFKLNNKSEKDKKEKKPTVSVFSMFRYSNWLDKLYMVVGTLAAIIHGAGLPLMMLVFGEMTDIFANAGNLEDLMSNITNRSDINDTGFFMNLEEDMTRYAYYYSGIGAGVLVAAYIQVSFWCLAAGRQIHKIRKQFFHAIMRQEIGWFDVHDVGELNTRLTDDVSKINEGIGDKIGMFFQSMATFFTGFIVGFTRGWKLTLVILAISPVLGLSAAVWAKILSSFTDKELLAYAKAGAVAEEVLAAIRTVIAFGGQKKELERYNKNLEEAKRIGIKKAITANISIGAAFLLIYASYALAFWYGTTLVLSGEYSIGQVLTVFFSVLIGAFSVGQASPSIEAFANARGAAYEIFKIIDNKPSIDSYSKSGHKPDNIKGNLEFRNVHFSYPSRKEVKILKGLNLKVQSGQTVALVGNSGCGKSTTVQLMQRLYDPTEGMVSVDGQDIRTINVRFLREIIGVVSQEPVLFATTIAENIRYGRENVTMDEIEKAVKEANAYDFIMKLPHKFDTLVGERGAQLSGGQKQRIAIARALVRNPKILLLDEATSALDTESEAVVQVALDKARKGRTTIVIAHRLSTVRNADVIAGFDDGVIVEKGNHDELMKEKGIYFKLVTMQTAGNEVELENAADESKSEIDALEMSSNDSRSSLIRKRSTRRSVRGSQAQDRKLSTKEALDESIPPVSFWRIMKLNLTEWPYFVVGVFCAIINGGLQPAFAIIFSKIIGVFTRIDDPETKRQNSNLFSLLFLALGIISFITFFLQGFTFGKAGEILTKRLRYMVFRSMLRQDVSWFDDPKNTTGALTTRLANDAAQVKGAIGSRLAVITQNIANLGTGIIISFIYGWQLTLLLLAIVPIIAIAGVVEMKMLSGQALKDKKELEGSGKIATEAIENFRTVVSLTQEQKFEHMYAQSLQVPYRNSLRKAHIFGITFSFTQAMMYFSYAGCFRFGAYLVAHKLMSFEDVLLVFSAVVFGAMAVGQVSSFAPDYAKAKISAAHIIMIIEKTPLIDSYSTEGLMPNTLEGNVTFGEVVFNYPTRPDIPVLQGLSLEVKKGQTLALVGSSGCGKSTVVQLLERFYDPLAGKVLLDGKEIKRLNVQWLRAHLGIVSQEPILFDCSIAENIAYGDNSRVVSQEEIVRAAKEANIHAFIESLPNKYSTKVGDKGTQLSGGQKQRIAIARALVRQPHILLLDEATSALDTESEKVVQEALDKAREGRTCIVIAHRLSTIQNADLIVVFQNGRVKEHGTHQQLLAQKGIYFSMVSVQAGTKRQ
# ABCG2 inh – inhibitors of human ABCG2 transporter, ABCB1 counter-screen; IgMXP3 cells, JC-1 efflux, flow cytometry; AID 1325; inhibition, % at 6.6 µM; Q9UNQ0; 190,000 compounds, 0.1% hits;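 active = inhibition above 80%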
#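 Test system: IgMXP3 (ABCG2) plus far-red-tagged CCRF-Adr (ABCB1) cells. Reagent: JC-1 dye as substrate. Timing: 10 min exposure at 25 °C with rotation, no wash. Measured by: flow cytometric JC-1 green MFI at 530 nm. Read-out: percent efflux inhibition, scaled nicardipine 100% to DMSO 0%. Control set: nicardipine and DMSO wells.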
# HMGR II inh – E. faecalis class II HMG-CoA reductase inhibition | 190,000 compounds, 0.41% hits | purified E. faecalis HMGR, NADPH absorbance 340 nm kinetic | inhibition, % at 10 µM;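 active = inhibition above a set limit, the median over all tested compounds plus 3 SD, cut at about 9.5% in these data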;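 also: enzyme runs in reverse so mevalonate oxidation gives rising NADPH absorbance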
# Diaph act CS – counter-screen for diaphorase-based assays: diaphorase activators and chemical reducers; Diaphorase/resazurin coupled assay, resorufin fluorescence, 16 min; active compounds read high; 1 = vehicle wells, 0 = NADH-free wells; activation factor at 20 µM; 190,000 compounds, 0.005% hits;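 active = diaphorase activity raised at least twofold by the compound at 20 µM; inactive = activation factor below 2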
#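 Assay system: bacterial diaphorase enzyme (C. kluyveri) / Input: enzyme 0.07 U/mL final / Medium: 50 mM HEPES pH 7.4 with 4.542 mM MgCl2, 0.005% Tween 20 / Doses: single compound dose of 20 µM, 1% DMSO final / Incubation: 16 min enzyme reaction, ambient temperature / Signal: fluorescence, excitation 544 nm and emission 590 nm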
# p47phox inh – blocks human p47phox regulatory protein of NADPH oxidases; P14598; 220,000 compounds, 0.53% hits; inhibition, % at 24.7 µM; p47phox/p22phox peptide binding, fluorescence polarization, 2 h;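 active = inhibition above about 30%, limit read from the data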
# Hits are given with their value; i = inactive; nt = not tested or not shown; + = active, no number.
SMILES,Diaph inh CS,ABCB1 block,ABCG2 inh,HMGR II inh,Diaph act CS,p47phox inh
CN1c2ccccc2N(C)C1(C)c1ccccc1,i,i,i,i,i,70
CC1(C)Cc2nc3sc4c(N(CCO)CCO)ncnc4c3cc2CO1,i,i,i,i,i,i
CC1CCCN(C2=C(NS(=O)(=O)c3ccc(Cl)cc3)C(=O)c3ccccc3C2=O)C1 (stereo unspecified),i,i,i,i,i,50
COc1cc(NC(=O)COC(=O)CNC(=O)c2ccc(C)cc2)c(C)cc1[N+](=O)[O-],i,i,i,i,i,i
CC(C)C(=O)N1CCN(c2ccc(NC(=O)c3ccc([N+](=O)[O-])o3)cc2Cl)CC1,i,i,i,i,i,i
CCCn1c(SCC#N)nc2c(c1=O)C1(CCCC1)Cc1ccccc1-2,i,i,i,i,i,i
CCOc1ccc2c(c1)c1nnc(SCC(=O)N3CCC(C)CC3)nc1n2C,i,i,i,i,i,i
c1ccc(-c2nc(N3CCN(c4ccccc4)CC3)nc(-n3ccnc3)n2)cc1,i,i,i,i,i,58
Cc1nc(NC(=O)c2cccc(-c3cc4ccccc4oc3=O)c2)ccc1Br,i,i,i,i,i,41
COc1ccc(N=C/C=C2\C=C(c3ccccc3)OC(C)(C)O2)cc1,i,i,i,i,i,i
c1csc(-c2ccn[nH]2)c1,nt,nt,nt,nt,nt,i
COC(=O)C(C)NC(=S)N1CCN(c2c(F)cc3c(=O)c(C(=O)O)cn(C4CC4)c3c2OC)CC1C (stereo unspecified),nt,nt,nt,nt,nt,i
N#CCSc1nnc(COc2ccccc2)n1-c1ccccc1,i,i,i,i,i,i
CN(C)/C=C(/C(=O)c1ccc(Cl)cc1)S(=O)(=O)c1ccc(Cl)cc1,i,i,i,12,i,i
COc1ccc(S(=O)(=O)N2CCN(c3ccc4nnc(-c5ccccc5)n4n3)CC2)cc1,52.8,i,i,i,i,i
O=C(NCc1cccnc1)c1cc(-c2cccs2)on1,i,i,i,i,i,138
CCC(=O)Nc1nc2ccccc2n1CCN1CCOCC1,i,i,i,i,i,38.3
COc1ccc(-c2cc(=O)c3c(O)c(OC)c(O)cc3o2)cc1,i,i,i,i,i,i
O=C(O)COc1ccc(S(=O)(=O)c2ccc(OCC(=O)O)cc2)cc1,i,i,i,i,i,35
Cc1cc(=O)c2c(O)c(O)ccc2o1,72.3,i,i,i,i,i
O=C(N=Nc1c(O)n(C2OC(=O)c3ccccc32)c2ccccc12)c1ccco1 (stereo unspecified),nt,nt,nt,nt,nt,31
CCOC(=O)c1c(NC(=O)CSc2ncnc3ccccc23)sc(C(C)=O)c1C,i,42,i,i,i,i
S=c1[nH]ncn1/N=C/c1ccccc1,60,i,i,i,i,i
CCCCCCCCCCCCCCCC[n+]1cccc2ccccc21,i,i,i,i,i,100.6
O=[N+]([O-])c1ccccc1-c1ccc(/C=N/n2cnnc2)o1,i,i,i,i,i,i
SMILES,Diaph inh CS,ABCB1 block,ABCG2 inh,HMGR II inh,Diaph act CS,p47phox inh
O=C(N/N=C/c1ccc(O)c([N+](=O)[O-])c1)C1CC1(c1ccccc1)c1ccccc1 (stereo unspecified),72.0,i,i,i,i,i
COc1cc(-c2noc(-c3ccccc3C(=O)NCc3ccco3)n2)cc(OC)c1OC,i,i,i,i,i,42
Cc1ccc(NC(=O)CN2C(=O)S/C(=C\c3ccc(-c4cccc(C(=O)O)c4C)o3)C2=O)cc1C,110,i,i,i,i,i
O=c1[nH]c(C(Cl)Cl)nc2sc3c(c12)CCN(Cc1ccccc1)C3,i,i,i,i,i,i
CC1(C)Cc2c(C#N)c(NCCN3CCOCC3)nc(-c3ccccc3)c2CO1,nt,nt,nt,nt,nt,i
Cn1nc(-c2ccccc2)c(CSc2ccccc2)c1Cl,i,i,i,i,i,139

# Screening results as filed in PubChem.
